Experiments:
A-431 = assay: Antiproliferative activity against human A431 cells after 48 to 72 hrs by MTT assay; type: functional, cell-based
In short: (§1)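 MTT assay read 48 and 72 h after compound addition. Cell lines grown in DMEM with 10% heat-inactivated FCS, 2 mM L-glutamine, 1 mM sodium pyruvate; GBM stem cells grown as nonadherent neurospheres. IC50 by Hill equation fit; ≥3 independent experiments, each point repeated six times.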

[1] = Antiproliferative activity against human Caco2 cells after 48 to 72 hrs by MTT assay; type: functional, cell-based; settings: Caco-2; in short: as §1
MDA-MB-231 = assay: Antiproliferative activity against human MDA-MB-231 cells after 48 to 72 hrs by MTT assay; type: functional, cell-based; in short: as §1
MDA-MB-435 = assay: Antiproliferative activity against human MDA-MB-435 cells after 48 to 72 hrs by MTT assay; type: functional, cell-based; in short: as §1
[2] = Antiproliferative activity against human HuH7 cells after 48 to 72 hrs by MTT assay; type: functional, cell-based; settings: Huh-7; in short: as §1
[3] = Antiproliferative activity against mouse B16F10 cells after 48 to 72 hrs by MTT assay; type: functional, cell-based; settings: B16-F10; in short: as §1
DU-145 = assay: Antiproliferative activity against human DU145 cells after 48 to 72 hrs by MTT assay; type: functional, cell-based; in short: as §1
C6 = assay: Antiproliferative activity against rat C6 cells after 48 to 72 hrs by MTT assay; type: functional, cell-based; in short: as §1
SNB-75 = assay: Antiproliferative activity against human SNB75 cells after 48 to 72 hrs by MTT assay; type: functional, cell-based; in short: as §1
[4] = Antiproliferative activity against human Gli7 cells after 48 to 72 hrs by MTT assay; type: functional, cell-based; in short: as §1
[5] = Antiproliferative activity against human Gli4F11 cells after 48 to 72 hrs by MTT assay

IC50 (A-431) [µM]	IC50 (MDA-MB-231) [µM]	IC50 (MDA-MB-435) [µM]	IC50 (DU-145) [µM]	SMILES	IC50 [1] [µM]	IC50 [2] [µM]	IC50 [3] [µM]	IC50 (C6) [µM]	IC50 (SNB-75) [µM]	IC50 [4] [µM]	IC50 [5] [µM]
> 100	4.15	1.16	> 100	CC1(C)O[C@@H]2[C@H](O1)[C@@H](N)[P@](=O)(c1ccccc1)O[C@@H]2[C@H]1COC(C)(C)O1	> 100	16.3	1.02	24.4	2.96	1.29	1.37
0.13	23.2	9.61	31.2	CC(=O)N[C@@H]1[C@H]2OC(C)(C)O[C@H]2[C@@H]([C@H]2COC(C)(C)O2)O[P@@]1(=O)c1ccccc1	36	21.9	14.9	0.65	0.65	0.5	0.54
0.55	> 100	> 100	> 100	CCCC[P@@]1(=O)O[C@H]([C@H]2COC(C)(C)O2)[C@@H]2OC(C)(C)O[C@@H]2[C@@H]1O	> 100	> 100	> 100	8.62	6.21	2.88	6.12
4.44	2.66	4.02	> 100	Cc1ccc(S(=O)(=O)O[C@H]2[C@H]3OC(C)(C)O[C@H]3[C@@H]([C@H]3COC(C)(C)O3)O[P@]2(=O)c2ccccc2)cc1	> 100	> 100	1.64	6.99	9.42	2.8	5.41
4.35	1.16	0.66	> 100	CC1(C)O[C@H]2[C@@H]([C@H]3COC(C)(C)O3)O[P@](=O)(c3ccccc3)[C@@H](OC(=O)c3ccccc3)[C@H]2O1	> 100	> 100	13.5	8.51	9.54	1.93	3.22
> 100	4.82	3.36	> 100	CC1(C)O[C@H]2[C@@H]([C@H]3COC(C)(C)O3)O[P@](=O)(c3ccccc3)[C@@H](Oc3ccc(N)cc3)[C@H]2O1	> 100	23.6	4.69	9.35	6.23	1.77	2.98
4.85	3.45	1.96	> 100	CC1(C)O[C@H]2[C@@H]([C@H]3COC(C)(C)O3)O[P@](=O)(c3ccccc3)[C@@H](OS(C)(=O)=O)[C@H]2O1	> 100	24	2.08	1.11	6.28	2.71	6.81
> 100	> 100	> 100	> 100	CC(=O)O[C@H]1[C@H]2OC(C)(C)O[C@H]2[C@@H]([C@H]2COC(C)(C)O2)O[P@]1(=O)c1ccccc1	> 100	> 100	> 100	10.2	1.37	3.62	8.76
0.98	6.08	11	> 100	CC1(C)O[C@H]2[C@@H]([C@H]3COC(C)(C)O3)O[P@@](=O)(c3ccccc3)[C@@H](O)[C@H]2O1	> 100	> 100	10.2	> 100	13.4	3.72	8.56
1.26	3.83	2.48	> 100	CC1(C)O[C@@H]2[C@H](O1)[C@@H](Nc1ccccc1)[P@](=O)(c1ccccc1)O[C@@H]2[C@H]1COC(C)(C)O1	> 100	24.2	1.96	10.3	9.99	1.82	2.68
0.77	5.6	11.6	> 100	CC1(C)O[C@@H]2[C@H](O1)[C@@H](O)[P@@](=O)(c1ccccc1)O[C@@H]2[C@H]1COC(C)(C)O1	> 100	> 100	10.4	> 100	16.1	5.81	11.4
4.7	4.17	3.99	> 100	CC1(C)O[C@@H]2[C@H](O1)[C@@H](NCc1ccccc1)[P@](=O)(c1ccccc1)O[C@@H]2[C@H]1COC(C)(C)O1	> 100	23.8	2.05	14.8	5.16	4.62	2.79
2.02	> 100	> 100	> 100	CC1(C)O[C@H]2[C@@H]([C@H]3COC(C)(C)O3)O[P@](=O)(c3ccccc3)[C@@H](Oc3ccc([N+](=O)[O-])cc3)[C@H]2O1	> 100	> 100	> 100	31.4	3.11	2.07	3.91
1.11	9.37	16.6	> 100	CC1(C)O[C@H]2[C@@H]([C@H]3COC(C)(C)O3)O[P@](=O)(c3ccccc3)[C@@H](O)[C@H]2O1	> 100	> 100	9.95	0.5	14.3	3.16	38.4
4.67	3.72	2.65	> 100	Cc1ccc(N[C@@H]2[C@H]3OC(C)(C)O[C@H]3[C@@H]([C@H]3COC(C)(C)O3)O[P@@]2(=O)c2ccccc2)cc1	> 100	23.6	2.02	5.5	5.37	2.8	5.55

SMILES	IC50 (A-431) [µM]	IC50 (MDA-MB-231) [µM]	IC50 (MDA-MB-435) [µM]	IC50 (DU-145) [µM]	IC50 [1] [µM]	IC50 [2] [µM]	IC50 [3] [µM]	IC50 (C6) [µM]	IC50 (SNB-75) [µM]	IC50 [4] [µM]	IC50 [5] [µM]
CC1(C)O[C@H]2[C@@H]([C@H]3COC(C)(C)O3)O[P@](=O)(c3ccccc3)[C@@H](Oc3ccc([N+](=O)[O-])c([N+](=O)[O-])c3)[C@H]2O1	0.84	6.35	2.66	> 100	> 100	23.8	2.59	9.44	6.99	1.93	2.87

— ChEMBL document CHEMBL3352177, “C-glycoside mimetics inhibit glioma stem cell proliferation, migration, and invasion” (J Med Chem, 2014)
